# Source: PubChem BioAssay (several laboratories)
# A selection: hits, their analogues and other compounds. The true share with any hit is near 2.8%.
# NPY1 pot ag = NPY-Y1 receptor potentiators or agonists, primary screen, cell-based | 220,000 tested, 0.37% active | NPY-Y1 expressing cells, potentiator/agonist activation | activation, % at 3.6 µM; in the data active = activation above about 33%, passing the limit was not always enough;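 note: cells stimulated with NPY at EC10 then isoproterenol at EC100; 0% = low agonist plus stimulus and 100% = saturating agonist plus stimulus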
# Target sequence (P25929 whole entry, looked up): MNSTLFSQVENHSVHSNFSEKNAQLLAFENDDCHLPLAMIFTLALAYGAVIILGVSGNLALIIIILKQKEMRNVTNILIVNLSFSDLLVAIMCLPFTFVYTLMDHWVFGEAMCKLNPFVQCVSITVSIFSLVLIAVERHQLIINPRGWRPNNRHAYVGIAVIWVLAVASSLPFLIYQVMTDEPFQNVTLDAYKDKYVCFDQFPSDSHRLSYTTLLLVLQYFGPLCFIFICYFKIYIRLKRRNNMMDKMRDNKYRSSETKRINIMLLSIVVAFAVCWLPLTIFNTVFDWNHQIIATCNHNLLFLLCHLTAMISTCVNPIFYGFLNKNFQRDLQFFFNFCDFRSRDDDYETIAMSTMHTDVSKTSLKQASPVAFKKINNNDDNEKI
# MDM2 E3 inh = MDM2-luciferase reporter signal enhancers, primary screen, MDM2 E3 ligase inhibitor project, cell-based, luminescence, 1536-well; signal enhancement, % at 5 µM; cell-based MDM2 ubiquitination luciferase reporter, 2 h; 0 = plate control, 100 = twice control, blank-subtracted; E3 ubiquitin-protein ligase Mdm2 (Homo sapiens), Q00987; 210,000 tested, 0.11% active; AID 1230, 2008;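 active = signal enhancement of 30% or more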;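 note: luminescence tracks abundance of the self-degrading MDM2-luciferase fusion protein; higher signal means inhibition of MDM2 E3 ligase activity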
#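 Material: stable MDM2–luciferase fusion reporter cells / Quantity: 2000 cells/well / Dosing: single 5 µM compound dose, 0.2% final DMSO / Buffer or medium: DMEM / Schedule: 4 h cell settling then 2 h compound exposure, 37 °C / Detection: luminescence with SteadyLite reagent, 15 min at room temperature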
# NPY-Y2 PAM-ag = NPY-Y2 potentiators or agonists, primary screen, cell-based; AID 1359, 2008; 220,000 tested, 0.45% active; cells expressing NPY-Y2, potentiator/agonist read-out; activation, % at 3.6 µM; Neuropeptide Y receptor type 2 (Homo sapiens), P49146; in the data active = activation above about 27%;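 note: cells stimulated with NPY near EC25 plus isoproterenol at EC100; 0% = vehicle plus submaximal agonist and 100% = vehicle plus saturating agonist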
# Measles CPE = compounds protecting cells from measles virus cytopathic effect, primary screen, measles RdRp inhibitor project, single point, MLSMR library, absorbance; 140,000 tested, 1.5% active; protection (pct of control), % at 4 µM; Measles virus-infected cells, CPE protection; in the data active = protection mostly above about 24%, no sharp cut-off; inactive = mostly below about 26%
# NPY-Y2 antag = NPY-Y2 receptor antagonists, primary screen, cell-based | inhibition, % at 2.7 µM | Neuropeptide Y receptor type 2 (Homo sapiens), P49146 | 140,000 tested, 0.99% active | NPY-Y2 expressing cells, antagonist mode | AID 793, 2007; in the data active = inhibition above about 17%;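 note: 0% = vehicle with agonist challenge and 100% = reference antagonist with challenge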
# NPY Y1 blocker = NPY-Y1 receptor antagonists, primary screen, cell-based | 200,000 tested, 1% active | Neuropeptide Y receptor type 1 (Homo sapiens), P25929 | HEK293-CNG Y1 cells, membrane potential fluorescence; NPY at EC95, then isoproterenol | inhibition, % at 3.6 µM;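 active = inhibition above the campaign mean inhibition of all tested compounds plus 3 SD, cut at about 20% in these data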;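 note: 0% = DMSO wells given NPY plus isoproterenol and 100% = isoproterenol alone without NPY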
#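 Test system – HEK293 Y1/CNG channel cell line · Also added – NPY agonist 25 nM, then isoproterenol 1 µM plus Ro 20-1724 25 µM · Compound dosing – one concentration, 3.6 µM, in 0.4% DMSO · Schedule – compound incubation 1 h at room temperature, readout 45 min post-stimulation · Technique – fluorescence, membrane potential probe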
# The depositor's hits bear a star; / = no result shown.
SMILES,NPY1 pot ag,MDM2 E3 inh,NPY-Y2 PAM-ag,Measles CPE,NPY-Y2 antag,NPY Y1 blocker
Cc1ccc(-c2csc(NC(=O)COC(=O)c3cccc(S(=O)(=O)N4CCOCC4)c3)n2)cc1,13,-18,-2,28*,-2,0
Cc1cc(C)c2cc(C#N)c(N3CCCC3)nc2c1,0,19,-2,38*,-2,1
c1coc(-c2nnc3sc(Cc4cccs4)nn23)c1,-10,5,-1,41,5,4
CC(C)C[C@H](NC(=O)Nc1cccc(Br)c1)C(=O)O,-14,-8,1,63*,1,-1
O=C(/C=C/c1ccc(Cl)cc1)NCc1ccco1,-18,4,6,18*,4,-1
COc1ccc(Oc2cc(C(F)(F)F)nc(N(C)C)n2)cc1,6,-13,-2,/,/,-3
Nc1nc(-c2ccccc2)c(N=Nc2ccccc2Cl)s1,95*,8,79*,4,-14,-27
COc1ccc(C(=O)C2CCCN(C(=O)c3ccc4cc[nH]c4c3)C2)c(C)c1 (stereo unspecified),-10,-1,-11,/,/,2
CC1CCN(c2nc(-c3ccncc3)nc3ccccc23)CC1,-58,-4,-41,5,30*,31*
CCCCC(=O)Nc1ccccc1N1CCOCC1,-12,-14,11,/,/,3
CN(C1=C(NC(=O)c2ccc(Cl)cc2)C(=O)c2ccccc2C1=O)c1ccccc1,56*,-9,72*,1,-10,-20
O=C(NCc1ccc2[nH]c3c(c2c1)CCCC3)c1ccc(S(=O)(=O)N2CCCC2)cc1,0,/,-10,4,-3,1
O=C(Cn1nc(-c2ccc3c(c2)OCCO3)ccc1=O)Nc1cccc(NC(=O)c2ccccn2)c1,3,-14,-2,/,/,-4
CC(CN1CCOCC1)OC(=O)c1ccccc1Br (stereo unspecified),1,23,1,56*,1,7
CCOC(=O)c1ccc(-c2ccc(/C=C(\C#N)C(=O)NCc3cccs3)o2)cc1,5,-11,6,8,17*,1
NC(=O)CN(c1ccc(Cl)cc1)S(=O)(=O)c1ccccc1,-21,0,-4,3,3,3
COc1ccccc1NC(=O)c1ccc(NC(=O)COC(=O)C2CCCCC2)cc1,15,-5,17,49*,3,2
COc1ccc2nc(SCC(=O)Nc3nccs3)[nH]c2c1,2,-8,-5,/,/,2
Cc1nc2ccccn2c1C(=O)NN=C1C2CC3CC(C2)CC1C3,8,-5,17,38*,1,3
O=C(O)C1CCCN1C(=O)Nc1ccc(Cl)cc1 (stereo unspecified),0,-5,-6,26*,4,1
NNC(=O)Cn1c(-c2nonc2N)nc2ccccc21,-19,2,-10,/,/,-1
Cc1cc(NC(=O)c2ccco2)ncc1NC(=O)Cc1ccccc1,12,-3,1,31*,1,4
CCN(CC)S(=O)(=O)c1cccc(-n2c(O)c(C=Nc3ccccc3C(=O)O)c3ccccc3c2=O)c1,48*,-3,74*,/,/,/
Cc1ccc(N2C(=O)CC(NNc3nc4ccccc4s3)C2=O)cc1 (stereo unspecified),15,4,10,48*,1,2
CC(C)CNC(=O)CC(=O)N/N=C/c1cccs1,9,-6,11,25*,1,1
SMILES,NPY1 pot ag,MDM2 E3 inh,NPY-Y2 PAM-ag,Measles CPE,NPY-Y2 antag,NPY Y1 blocker
N#CC(C#N)=C1C=CC=CN1/C(=C\c1ccco1)C(=O)c1ccc(-c2ccccc2)cc1,-48,11,-11,0,7,2
O=C(CN1CCN(C(=O)c2ccco2)CC1)Nc1ccccc1-c1ccccc1,-5,5,5,10,2,-4
c1cc2ccc3ccc(CN4CCOCC4)c4ccc(c1)c2c34,-20,5,-1,8,3,8
COC(=O)c1ccc(C23CC4(C2)[C@H](CN(C)[C@@H]4c2ccccc2)C3c2ccc(Cl)nc2)cc1 (stereo partly specified),/,18,/,/,/,/
O=C1CC(C2CCCO2)C(=O)N1c1ccccc1 (stereo unspecified),-2,-2,-10,33,-1,-2
O=C(CN(Cc1ccco1)C(=O)CNS(=O)(=O)c1ccc(F)cc1)NCCc1ccccc1,5,-17,-2,39*,2,-6
COc1ccc(S(=O)(=O)Nc2ccc(N3CCOCC3)nc2)cc1,-4,-3,0,/,/,-3
CC(CCc1ccccc1)NC(=O)/C=C/c1ccc(Cl)cc1 (stereo unspecified),-47,-5,-21,44,21*,32*
COc1ccccc1C(=O)NCCc1nc2ccccc2[nH]1,-21,-16,13,19,0,-1
CCN(CC)c1ccc(NC(=O)CN2CCN(S(=O)(=O)c3cc(Cl)ccc3OC)CC2)cc1,53*,-5,33*,11,-2,-11
CCCn1c(C)cs/c1=N\C(=S)Nc1ccccc1,-23,-24,-22,44*,6,1
N#CC(c1ccc(Cl)cc1)c1cccc(Cl)n1 (stereo unspecified),4,-13,3,/,/,8
Cc1nc([N+](=O)[O-])cn1CC(O)c1ccc(F)cc1 (stereo unspecified),12,-8,0,/,/,/
O=C1c2cccnc2-c2ncccc21,3,-4,0,46*,6,-4
N#CC1=C(N)OC2=C(C(=O)CC(c3ccccc3)C2)C1c1ccoc1 (stereo unspecified),-21,-4,-5,30*,2,-10
COc1cc(C2C(N3C(=O)c4ccccc4C3=O)C(=O)N2c2cccc(C)c2)cc(OC)c1OC (stereo unspecified),-12,-1,1,7,0,6
COc1ccc(Cl)cc1NC(=O)CCNC(=O)OCc1ccccc1,-1,-6,-14,/,/,-1
CC(=O)c1cccc(NC(=O)C(=O)Nc2cccc3ccccc23)c1,8,1,-4,/,/,-2
CCOC(=O)c1sc(NC(=O)CC)c(C#N)c1C,12,-1,13,/,/,3
CC1CCN(c2c(NCC3CCC(C(=O)NCCCc4ccccc4)CC3)c(=O)c2=O)CC1 (stereo unspecified),-1,/,-2,/,/,/
CC(C)c1ccc(C2CC(=O)c3cnc(N4CCc5ccccc5C4)nc3C2)cc1 (stereo unspecified),11,-3,7,18,2,-3
